Measurements published in ChEMBL document CHEMBL3272072 (J Med Chem, 1976).
Activity calls are given as the source filed them. No cut-off for these calls is given here.

Assays:
[1] = target: Substance-P receptor (Rattus norvegicus) (UniProt P14600); experiment: Agonist activity at NK1 receptor in Sprague-Dawley rat pituitary gland assessed as change in LH release at 10000 ng/ml by radioimmunoassay (reference value: -11 +/- 27 ng/ml)
[2] = Retardation factor of the compound using n-PrOH-1N HOAc at ratio of 2:1 as solvent system by thin layer chromatography; format: physicochemical
Canis familiaris [3] = experiment: Decrease in systemic arterial blood pressure in dog at 10 ng/kg, iv measured for 2 to 20 mins after drug dosage (reference value: 140 mmHg); format: functional, Canis lupus familiaris, Artery
Pituitary gland [4] = experiment: Effect on growth hormone release in Sprague-Dawley rat pituitary gland at 100 ug/ml by radioimmunoassay; format: functional, tissue-based
Summary of the method: (§1)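 Anterior pituitaries from 20-day-old female Sprague-Dawley rats, two per 1 ml lactated Ringer's, incubated 6 hr at 37° with shaking. Medium was replaced hourly and assayed by RIA for LH, FSH, GH, PRL and TSH. Peptide was added after two preincubation periods (I3–I6), with LH-RH at I5 and I6. Agonism was read from I3/I4 release and antagonism from I5/I6. Values are in ng of NIH reference standards.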

[5] = target: Substance-P receptor (Cavia porcellus) (UniProt P30547); experiment: Agonist activity at NK1 receptor in guinea pig ileum assessed as increase in muscle tone; format: tissue-based
Summary of the method: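 Guinea pig ileum segment suspended in a 3-ml bath of oxygenated Tyrode's solution at 38°, with contractile response recorded.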

Pituitary gland [6] = experiment: Effect on prolactin release in Sprague-Dawley rat pituitary gland at 100 ug/ml by radioimmunoassay; format: functional, tissue-based
Summary of the method: as §1

[7] = target: Substance-P receptor (Rattus norvegicus) (UniProt P14600); experiment: Agonist activity at NK1 receptor in Sprague-Dawley rat pituitary gland assessed as change in FSH release at 1000 ng/ml by radioimmunoassay (reference value: 613 +/- 203 ng/ml)
[8] = target: Substance-P receptor (Rattus norvegicus) (UniProt P14600); experiment: Agonist activity at NK1 receptor in Sprague-Dawley rat pituitary gland assessed as change in LH release at 1000 ng/ml by radioimmunoassay (reference value: -11 +/- 27 ng/ml)
[9] = target: Substance-P receptor (Rattus norvegicus) (UniProt P14600); experiment: Antagonist activity at NK1 receptor in Sprague-Dawley rat pituitary gland assessed as inhibition of FSH release by radioimmunoassay in presence of LH-RH
Summary of the method: as §1

[10] = target: Substance-P receptor (Rattus norvegicus) (UniProt P14600); experiment: Antagonist activity at NK1 receptor in Sprague-Dawley rat pituitary gland assessed as inhibition of LH release by radioimmunoassay in presence of LH-RH
Summary of the method: as §1

[11] = target: Substance-P receptor (Rattus norvegicus) (UniProt P14600); experiment: Agonist activity at NK1 receptor in Sprague-Dawley rat pituitary gland assessed as change in LH release at 100000 ng/ml by radioimmunoassay (reference value: -11 +/- 27 ng/ml)
[12] = Retardation factor of the compound using CHCl3-MeOH-concentrated NH4OH at ratio of 60:45:20 as solvent system by thin layer chromatography; format: physicochemical
Canis familiaris [13] = experiment: Decrease in systemic arterial blood pressure in dog at >5 ng/kg, iv measured for 2 to 20 mins after drug dosage; format: functional, organism-based; settings: Canis lupus familiaris; Artery
Pituitary gland [14] = experiment: Effect on thyrotropin hormone release in Sprague-Dawley rat pituitary gland at 100 ug/ml by radioimmunoassay; format: functional, tissue-based
Summary of the method: as §1

[15] = Retardation factor of the compound using n-BuOH-HOAc-EtOAc-H2O at ratio of 1:1:1:1 as solvent system by thin layer chromatography; format: physicochemical
[16] = Retardation factor of the compound using EtOH-H2O at ratio of 7:3 as solvent system by thin layer chromatography; format: physicochemical
[17] = target: Substance-P receptor (Rattus norvegicus) (UniProt P14600); experiment: Agonist activity at NK1 receptor in Sprague-Dawley rat pituitary gland assessed as change in FSH release at 10000 ng/ml by radioimmunoassay (reference value: 613 +/- 203 ng/ml)
[18] = Retardation factor of the compound using EtOAc-Pyr-HOAc-H2O at ratio of 5:5:1:3 as solvent system by thin layer chromatography; format: physicochemical
[19] = target: Substance-P receptor (Rattus norvegicus) (UniProt P14600); experiment: Agonist activity at NK1 receptor in Sprague-Dawley rat pituitary gland assessed as change in FSH release at 100000 ng/ml by radioimmunoassay (reference value: 613 +/- 203 ng/ml)

Chain of Substance-P receptor (Rattus norvegicus) (P14600 whole entry): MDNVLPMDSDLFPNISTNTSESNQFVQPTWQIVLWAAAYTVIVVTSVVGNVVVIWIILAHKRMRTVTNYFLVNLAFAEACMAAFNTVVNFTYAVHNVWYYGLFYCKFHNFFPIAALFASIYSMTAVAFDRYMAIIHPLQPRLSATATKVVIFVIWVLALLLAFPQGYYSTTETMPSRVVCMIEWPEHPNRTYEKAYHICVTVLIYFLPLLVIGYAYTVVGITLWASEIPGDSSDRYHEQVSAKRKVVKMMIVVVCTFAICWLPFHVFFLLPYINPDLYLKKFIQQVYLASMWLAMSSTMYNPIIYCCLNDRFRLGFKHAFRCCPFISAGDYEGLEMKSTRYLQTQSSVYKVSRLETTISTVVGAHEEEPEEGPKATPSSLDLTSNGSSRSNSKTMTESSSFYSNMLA
Chain of Substance-P receptor (Cavia porcellus) (P30547 whole entry): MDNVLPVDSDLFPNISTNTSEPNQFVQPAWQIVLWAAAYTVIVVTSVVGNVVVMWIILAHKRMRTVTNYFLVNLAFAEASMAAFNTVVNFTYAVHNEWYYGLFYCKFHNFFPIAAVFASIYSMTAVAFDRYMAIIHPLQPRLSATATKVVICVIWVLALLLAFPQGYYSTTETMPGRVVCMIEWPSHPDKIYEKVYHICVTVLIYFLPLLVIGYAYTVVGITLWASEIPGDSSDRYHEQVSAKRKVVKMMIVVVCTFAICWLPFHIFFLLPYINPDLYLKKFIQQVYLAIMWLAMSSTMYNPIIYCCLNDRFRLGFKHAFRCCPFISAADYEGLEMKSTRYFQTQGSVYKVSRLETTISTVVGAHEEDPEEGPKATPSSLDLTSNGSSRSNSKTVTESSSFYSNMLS

CSCC[C@H](NC(=O)[C@H](CC(C)C)NC(=O)CNC(=O)[C@H](Cc1ccc(O)cc1)NC(=O)[C@H](Cc1ccccc1)NC(=O)[C@H](CCC(N)=O)NC(=O)[C@H](CCC(N)=O)NC(=O)[C@@H]1CCCN1C(=O)[C@H](CCCCN)NC(=O)[C@@H]1CCCN1C(=O)[C@@H](N)CCCNC(=N)N)C(N)=O
Activity [1]: 11 ng/mL | Rf [2]: 0.05 | Activity (Canis familiaris [3]): 110 mmHg | Activity (Pituitary gland [4]): inactive | Activity [5]: Active | Activity (Pituitary gland [6]): inactive | Activity [7]: 666 ng/mL | Activity [8]: -13 ng/mL | inhibition [9]: inactive | inhibition [10]: inactive | Activity [11]: 68 ng/mL | Rf [12]: 0.13 | inhibition (Canis familiaris [13]): Active | Activity (Pituitary gland [14]): inactive | Rf [15]: 0.09 | Rf [16]: 0 | Activity [17]: 586 ng/mL | Rf [18]: 0.9 | Activity [19]: 1330 ng/mL
